Laboratory results as given in ChEMBL document CHEMBL1132376, “Synthesis, structure-activity relationships, and RARgamma-ligand interactions of nitrogen heteroarotinoids” (J Med Chem, 1999).

Columns and labels:
[1] = system: CC-1; experiment: Percent inhibition of CC-1 cervical cell proliferation; type: functional, Homo sapiens
In short: (§1)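 Carcinoma cell lines were seeded at 2000–4000 cells/well and dosed the next day at 10 µM against a DMSO control. After 72 h cells were TCA-fixed, SRB-stained and the dye solubilized in Tris-HCl, then OD was read. Triplicates were averaged, and % inhibition = (1 − treated/control OD) × 100.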

[2] = system: SW 954; experiment: Percent of growth inhibition of Cell line SW954 (Vulvar) by the compound; type: functional, Homo sapiens; in short: as §1
[3] = system: SCC-38; experiment: Percent of growth inhibition of Cell line SCC-38(Head and Neck) by the compound; type: functional, Homo sapiens; in short: as §1
[4] = target: T1, Retinoic acid receptor alpha (Homo sapiens) (UniProt P10276); experiment: Percent transcriptional activation relative to 9-cis RA in CV-1 cells expressing Retinoic acid receptor RAR alpha; type: functional, cell-based
T1 sequence (whole entry): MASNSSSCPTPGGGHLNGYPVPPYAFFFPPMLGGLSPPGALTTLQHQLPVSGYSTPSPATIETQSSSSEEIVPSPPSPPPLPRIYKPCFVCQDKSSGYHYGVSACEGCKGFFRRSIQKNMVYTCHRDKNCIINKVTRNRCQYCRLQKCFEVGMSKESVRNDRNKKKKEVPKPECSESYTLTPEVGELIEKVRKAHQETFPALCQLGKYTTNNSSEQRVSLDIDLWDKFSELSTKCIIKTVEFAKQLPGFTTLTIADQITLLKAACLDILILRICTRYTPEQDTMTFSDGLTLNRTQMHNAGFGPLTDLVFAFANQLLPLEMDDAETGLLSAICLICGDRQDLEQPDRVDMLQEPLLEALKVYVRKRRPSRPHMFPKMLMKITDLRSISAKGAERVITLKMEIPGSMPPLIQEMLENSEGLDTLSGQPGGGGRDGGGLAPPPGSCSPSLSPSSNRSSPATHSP
In short: (§2)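 CV-1 cells were transiently cotransfected with a human RARα/β/γ or mouse RXRα/β/γ expression vector (100 ng), βRARE-tk-CAT reporter (500 ng) and β-gal control (100 ng). Retinoids (10^-10–10^-5 M, 0.1% DMSO) were added 16–18 h later for 24 h, and CAT and β-gal were read by ELISA. Efficacy = maximal activity ÷ 9-cis-RA maximal activity. Triplicates were run in at least two experiments.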

[5] = system: SiHa; experiment: Percent of growth inhibition of Cell line SiHa (Cervix) by the compound; type: functional, Homo sapiens; in short: as §1
[6] = target: T2, Retinoic acid receptor beta (Homo sapiens, UniProt P10826); experiment: Transcriptional activation in CV-1 cells expressing Retinoic acid receptor RAR beta; type: functional, cell-based
T2 sequence (P10826 whole entry): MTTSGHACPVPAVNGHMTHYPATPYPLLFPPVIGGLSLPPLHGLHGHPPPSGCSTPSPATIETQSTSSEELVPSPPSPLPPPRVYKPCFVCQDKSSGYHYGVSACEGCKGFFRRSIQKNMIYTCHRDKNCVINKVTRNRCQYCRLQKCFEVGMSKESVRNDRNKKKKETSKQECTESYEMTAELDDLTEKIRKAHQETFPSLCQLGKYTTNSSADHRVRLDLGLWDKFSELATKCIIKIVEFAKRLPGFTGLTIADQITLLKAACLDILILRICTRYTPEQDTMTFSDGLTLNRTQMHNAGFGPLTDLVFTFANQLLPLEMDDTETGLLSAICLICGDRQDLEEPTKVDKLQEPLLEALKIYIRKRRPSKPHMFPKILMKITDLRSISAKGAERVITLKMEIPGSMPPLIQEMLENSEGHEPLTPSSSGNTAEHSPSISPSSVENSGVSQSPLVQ
In short: (§3)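 CV-1 cells were cotransfected with a human RAR or mouse RXR subtype vector, βRARE-tk-CAT reporter and β-gal internal control. Retinoids were applied at 10^-10–10^-5 M (0.1% DMSO) for 24 h, then CAT/β-gal was measured by ELISA. Potency is the concentration giving half of the agent's own maximal activity. Triplicates were run in at least two experiments.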

[7] = target: T3, Retinoic acid receptor RXR-beta (Mus musculus, UniProt P28704); experiment: Transcriptional activation in CV-1 cells expressing Retinoid X receptor RXR beta; type: functional, cell-based; in short: as §3
T3 sequence (P28704 whole entry): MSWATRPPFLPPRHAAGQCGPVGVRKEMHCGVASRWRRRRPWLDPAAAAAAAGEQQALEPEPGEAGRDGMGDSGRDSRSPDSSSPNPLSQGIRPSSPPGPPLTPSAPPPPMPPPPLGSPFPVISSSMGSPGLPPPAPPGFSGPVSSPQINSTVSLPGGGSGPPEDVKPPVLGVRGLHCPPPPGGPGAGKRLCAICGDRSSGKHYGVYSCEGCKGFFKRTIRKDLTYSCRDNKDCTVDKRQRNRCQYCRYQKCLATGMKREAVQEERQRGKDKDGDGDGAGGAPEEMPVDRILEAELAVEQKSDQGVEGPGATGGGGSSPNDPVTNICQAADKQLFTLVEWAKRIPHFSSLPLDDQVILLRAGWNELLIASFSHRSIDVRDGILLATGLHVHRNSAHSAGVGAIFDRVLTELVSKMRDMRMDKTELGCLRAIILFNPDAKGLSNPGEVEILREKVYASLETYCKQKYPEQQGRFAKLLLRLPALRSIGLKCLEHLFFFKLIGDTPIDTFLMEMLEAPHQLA

[8] = Percent transcriptional activation relative to 9-cis RA in CV-1 cells expressing Retinoid X receptor RXR alpha; type: functional, Mus musculus; in short: as §2
[9] = Percent transcriptional activation relative to 9-cis RA in CV-1 cells expressing Retinoic acid receptor RAR gamma; type: functional, Homo sapiens; in short: as §2
[10] = target: T4, Retinoic acid receptor RXR-gamma (Mus musculus, UniProt P28705); experiment: Transcriptional activation in CV-1 cells expressing Retinoid X receptor RXR gamma; type: functional, cell-based; in short: as §3
T4 sequence (P28705 whole entry): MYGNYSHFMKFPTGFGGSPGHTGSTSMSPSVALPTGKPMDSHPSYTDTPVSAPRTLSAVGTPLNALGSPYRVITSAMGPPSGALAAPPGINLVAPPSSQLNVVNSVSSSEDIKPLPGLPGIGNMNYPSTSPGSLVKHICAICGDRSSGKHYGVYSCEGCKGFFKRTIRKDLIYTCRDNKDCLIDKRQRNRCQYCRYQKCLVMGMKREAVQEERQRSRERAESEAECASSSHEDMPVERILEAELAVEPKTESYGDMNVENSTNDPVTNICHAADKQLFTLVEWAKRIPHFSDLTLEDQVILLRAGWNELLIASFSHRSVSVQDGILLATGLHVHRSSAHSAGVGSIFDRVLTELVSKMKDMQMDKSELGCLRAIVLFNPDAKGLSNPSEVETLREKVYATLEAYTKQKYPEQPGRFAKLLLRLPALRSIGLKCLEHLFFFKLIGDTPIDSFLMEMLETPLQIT

[11] = system: SW 962; experiment: Percent of growth inhibition of Cell line SW962 (Vulvar) by the compound; type: functional, Homo sapiens; in short: as §1
[12] = Transcriptional activation in CV-1 cells expressing Retinoid X receptor RXR alpha; type: functional, cell-based; in short: as §3
[13] = target: T5, Retinoic acid receptor RXR-gamma (Mus musculus) (UniProt P28705); experiment: Percent transcriptional activation relative to 9-cis RA in CV-1 cells expressing Retinoid X receptor RXR gamma; type: functional, cell-based; in short: as §2
T5 sequence (whole entry): T4 sequence (P28705 whole entry)

[14] = target: T6, Retinoic acid receptor beta (Homo sapiens) (UniProt P10826); experiment: Percent transcriptional activation relative to 9-cis RA in CV-1 cells expressing Retinoic acid receptor RAR beta; type: functional, cell-based; in short: as §2
T6 sequence (whole entry): T2 sequence (P10826 whole entry)

[15] = system: SK-OV-3; experiment: Percent of growth inhibition of Cell line SKOV-3(Ovarian) by the compound; type: functional, Homo sapiens; in short: as §1
[16] = target: T7, Retinoic acid receptor alpha (Homo sapiens, UniProt P10276); experiment: Transcriptional activation in CV-1 cells expressing human Retinoic acid receptor alpha; type: functional, cell-based; in short: as §3
T7 sequence (P10276 whole entry): T1 sequence (whole entry)

[17] = target: T8, Retinoic acid receptor RXR-beta (Mus musculus) (UniProt P28704); experiment: Percent transcriptional activation relative to 9-cis RA in CV-1 cells expressing Retinoid X receptor RXR beta; type: functional, cell-based; in short: as §2
T8 sequence (whole entry): T3 sequence (P28704 whole entry)

[18] = system: Caov-3 cell line; experiment: Percent of growth inhibition of Cell line Caov-3(Ovarian) by the compound; type: functional, Homo sapiens; in short: as §1
[19] = system: SCC-2; experiment: Percent of growth inhibition of Cell line SCC-2(Head and Neck) by the compound; type: functional, Homo sapiens; in short: as §1
[20] = The compound was evaluated for Tissue Transglutaminase induction
In short: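 HEL cells ((1–2) × 10^5/mL) were exposed to 10 µM retinoid for 48 h, washed in PBS and sonicated in Tris/NaCl/EDTA/PMSF buffer (pH 7.4). TGase was measured as Ca2+-dependent [14C]putrescine incorporation into N,N-dimethylcasein, counting acid-insoluble radioactivity, with Lowry protein. Efficacy is expressed relative to maximal t-RA activity.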

[21] = Transcriptional activation in CV-1 cells expressing Retinoic acid receptor RAR gamma; type: functional, cell-based; settings: Homo sapiens; in short: as §3
[22] = system: CC-1; experiment: Percent of growth inhibition of Cell line CC-1(Cervix) by the compound; type: functional, Homo sapiens; in short: as §1

SMILES	Inhibition [1]	Inhibition [2]	Inhibition [3]	Efficacy [4]	Inhibition [5]	EC50 [6]	EC50 [7]	Efficacy [8]	Efficacy [9]	EC50 [10]	Inhibition [11]	EC50 [12]	Efficacy [13]	Efficacy [14]	Inhibition [15]	EC50 [16]	Efficacy [17]	Inhibition [18]	Inhibition [19]	Induction [20]	other results
CCOC(=O)c1ccc(OC(=O)c2ccc3c(c2)C(C)(C)CCN3C(C)C)cc1	15%	49%	25%	59%	25%	41 nM	47 nM	62%	0%	27 nM	25%	12 nM	47%	71%	2%	217 nM	45%	13%	24%	49	
C/C(=C/c1ccc(C(=O)O)cc1)c1ccc2c(c1)C(C)(C)CCC2(C)C		30%									20%				20%			15%			
CCOC(=O)c1ccc(OC(=O)c2cc3c(cc2C)N(C)CCC3(C)C)cc1	20%	77%	20%	64%	26%	92 nM	70 nM	53%	103%	49 nM	80%	102 nM	52%	63%	0%	796 nM	55%	10%	20%	49	EC50 [21]: 6 nM
CC1=C(/C=C/C(C)=C\C=C\C(C)=C\C(=O)O)C(C)(C)CCC1 [ALITRETINOIN]		35%	24%		25%						30%				27%			25%	25%		Inhibition [22]: 15%
CCOC(=O)c1ccc(OC(=O)c2ccc3c(c2)C(C)(C)CCN3C)cc1	25%	35%	20%	45%	40%	256 nM	33 nM	47%	0%	20 nM	15%	601 nM	52%	64%	0%	1130 nM	53%	0%	20%	37	
